Only some compounds are listed: those with a hit (about 4.8% of all), similar ones and a draw of the others.
Mdm2 MdmX PPI = disrupts the human Mdm2-MdmX interaction; O15151+Q00987; SaOS-2 split-luciferase Mdm2/MdmX complementation, luminescence; inhibition, % at 8 µM; hit rate 3% among 330,000; AID 485346;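 active = inhibition of at least 50% at 8 µM in the primary screen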
Target sequence (O15151 whole entry, looked up): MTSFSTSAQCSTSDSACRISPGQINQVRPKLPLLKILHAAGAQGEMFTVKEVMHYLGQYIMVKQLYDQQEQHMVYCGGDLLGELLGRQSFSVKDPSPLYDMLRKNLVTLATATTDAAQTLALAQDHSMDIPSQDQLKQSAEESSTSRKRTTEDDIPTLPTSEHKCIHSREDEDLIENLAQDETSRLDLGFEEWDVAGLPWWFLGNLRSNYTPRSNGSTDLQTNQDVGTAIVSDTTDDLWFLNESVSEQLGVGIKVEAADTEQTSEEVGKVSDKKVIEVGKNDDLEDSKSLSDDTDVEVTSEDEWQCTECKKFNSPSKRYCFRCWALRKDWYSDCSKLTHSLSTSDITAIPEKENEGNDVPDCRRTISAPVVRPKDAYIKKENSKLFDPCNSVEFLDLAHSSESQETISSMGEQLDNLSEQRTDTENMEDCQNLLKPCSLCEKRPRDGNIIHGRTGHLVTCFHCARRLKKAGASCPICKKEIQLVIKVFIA
Target sequence (Q00987 whole entry, looked up): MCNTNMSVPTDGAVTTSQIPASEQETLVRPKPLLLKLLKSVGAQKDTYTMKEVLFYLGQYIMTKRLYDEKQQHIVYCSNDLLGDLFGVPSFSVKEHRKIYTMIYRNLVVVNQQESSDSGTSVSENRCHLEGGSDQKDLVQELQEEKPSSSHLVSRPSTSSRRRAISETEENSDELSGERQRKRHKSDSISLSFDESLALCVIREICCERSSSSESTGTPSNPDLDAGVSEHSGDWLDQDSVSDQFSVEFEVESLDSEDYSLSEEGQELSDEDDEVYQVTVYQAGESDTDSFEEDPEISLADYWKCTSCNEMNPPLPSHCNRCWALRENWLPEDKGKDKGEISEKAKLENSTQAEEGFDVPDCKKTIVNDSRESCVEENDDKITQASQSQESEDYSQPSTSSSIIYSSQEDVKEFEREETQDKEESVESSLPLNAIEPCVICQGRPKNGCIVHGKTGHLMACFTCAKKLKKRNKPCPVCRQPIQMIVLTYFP
Beta apoptosis = blocks beta cell apoptosis. INS-1E cytokine-induced death, ATP luminescence, 48 h; percent of positive-control rescue, neutral wells zero. protection from apoptosis, % (no concentration beside the values). hit rate 0.8% among 300,000;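 active = Every replicate reaches about 75%, or at least half do and their mean reaches it too, limit read from the data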;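 also: higher means more ATP so stronger rescue from cytokine killing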
SKKanGAS inh = blocks kanamycin growth of S. pyogenes SKKanGAS strain; AID 1662; BacTiter-Glo, 6 h; hit rate 1.3% among 300,000; inhibition, % at 7.5 µM;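 active = mean replicate score, as percent of positive control median, at least 50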;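 also: strain carries kanamycin resistance gene driven by streptokinase promoter and grows in 40 µg/ml kanamycin; loss of luminescence reflects streptokinase promoter inhibition or plain growth inhibition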
UPR XBP1 act = adaptive UPR (XBP1) activation. CHO-XBP1 luciferase reporter, IRE1-XBP1 UPR activation, luminescence; percent of tunicamycin response, DMSO as zero. activation, % at 20 µM. hit rate 0.33% among 330,000. AID 463104;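 active = versus positive control, 20 µM dose yields 30% or more activation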
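Material: CHO-XBP1 cells stably carrying IRE1-XBP1-driven luciferase reporter | Medium: F12 with 10% serum | Compound dosing: 20 µM single concentration, DMSO 1% | Incubation: Overnight seeding at 37 °C, 6 h compound treatment at 37 °C | Detection: Steady-Glo luminescence read | Read-out basis: % activation of reporter signal versus tunicamycin and DMSO controls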
UPR CHOP act = apoptotic UPR (CHOP) activation; CHO-CHOP luciferase reporter, luminescence; percent of tunicamycin response over DMSO baseline; activation, % at 10 µM; hit rate 0.34% among 330,000;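 active = at 10 µM dose, activation of 40% or more, normalized to positive control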
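Assay system: CHO cells with stable CHOP pathway luciferase reporter; Buffer or medium: F12 plus 10% serum; Times: 16-18 h cell attachment, then 6 h compound exposure, 37 °C; Signal: luciferase luminescence; Read-out basis: percent activation relative to tunicamycin control; Control set: tunicamycin high control, DMSO low control.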
CSC inhib = blocks cancer stem cells; cancer stem cell-like cells viability, luminescence; inhibition, % at 7.5 µM; hit rate 1.1% among 300,000; in the data active = inhibition above about 75%; tested in HMLE shEcad cells
UPR XBP1 confirm = adaptive UPR (XBP1) activation, confirmed; shares compounds with UPR XBP1 act; CHO-XBP1 IRE1-XBP1 luciferase reporter, luminescence; activation, % at 20 µM; hit rate 63% among 1,000; AID 485299;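 active = reporter signal at least 30% of the positive control's activation in two or more of four replicate wells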
Mdm2 MdmX conf = human Mdm2/MdmX binding inhibition, confirmed | shares compounds with Mdm2 MdmX PPI | luminescent assay | inhibition, % at 8 µM | hit rate 55% among 10,000; in the data active = inhibition above about 40%
FLuc counter = full-length luciferase inhibition in Mdm2/MdmX counter-screen; shares compounds with Mdm2 MdmX PPI; SaOS-2 full-length luciferase counterscreen, luminescence; inhibition, % at 8 µM; hit rate 77% among 6,200;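 active = mean inhibition at 8 µM reaching about 37%, which flags the compound as non-specific, limit read from the data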;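 also: p53-null SaOS-2 cells with luciferase driven by a doxycycline-inducible promoter; compound on cells about two nights before reading with doxycycline added after day one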
Each line names hits and unclear results; the compound was inactive in the other large screens (follow-up assays come after a bar, where shown).

COC(=O)C1=C(C)N(Cc2ccccc2)C(=NCc2cccc(Cl)c2)N[C@H]1c1cccc(F)c1	Mdm2 MdmX PPI 100, Beta apoptosis 98, UPR XBP1 act 45, CSC inhib 134 (no result: SKKanGAS inh) | UPR XBP1 confirm inactive | Mdm2 MdmX conf 60 | FLuc counter inactive
COc1ccc(-c2cc(C#N)nc(Cl)n2)cc1	Mdm2 MdmX PPI 68, UPR XBP1 act 30 | UPR XBP1 confirm inactive | Mdm2 MdmX conf inactive | FLuc counter 38
COc1ccc(-c2coc3cc4oc(=O)cc(-c5ccccc5)c4cc23)cc1F	Mdm2 MdmX PPI 83.6, UPR XBP1 act 41.1 | UPR XBP1 confirm 125.0 | Mdm2 MdmX conf 57.5 | FLuc counter 55.4
O=C(CSc1nc2ccccc2c(=O)[nH]1)Nc1ccc(C(=O)O)cc1	none (no result: CSC inhib)
CCc1ccc2[nH]c3nc(SCc4nnc(-c5ccc(C)cc5)o4)nnc3c2c1	Mdm2 MdmX PPI 70.1, UPR XBP1 act 94.8 | UPR XBP1 confirm 93.1 | Mdm2 MdmX conf inactive
CCCCCCCCOC(=O)C[N+](C)(C)C/C=C(/C)Cl	none
Cc1sc(NC(=O)c2ccco2)nc1-c1ccccc1	none
Cc1ccc(NS(=O)(=O)c2ccc3c(c2)NC(=O)CCS3)c(Br)c1	none
CN(C)CCCn1cnc2c(c1=N)C(c1ccccc1)c1ccc3ccccc3c1O2 (stereo not drawn)	Mdm2 MdmX PPI 100.3, Beta apoptosis 98.0, UPR XBP1 act 32.1, CSC inhib 104.5 | UPR XBP1 confirm 127.1 | Mdm2 MdmX conf 100.2 | FLuc counter 51.8
CCOc1cc(/C=N/NC(=O)Cn2nc([N+](=O)[O-])cc2C)cc(Br)c1OCc1ccccc1C	Mdm2 MdmX PPI 52.2, UPR XBP1 act 57.0 | UPR XBP1 confirm 79.6 | Mdm2 MdmX conf 46.9 | FLuc counter 87.0
CCC[C@H](CN[C@@H](CNC)[C@H](C)CC)NCCc1cc(C(F)(F)F)cc(C(F)(F)F)c1	Mdm2 MdmX PPI 97.0, SKKanGAS inh 50.5, UPR XBP1 act 52.0 | UPR XBP1 confirm inactive | Mdm2 MdmX conf 100.2 | FLuc counter 52.0
COc1ccc(S(=O)(=O)N2CCN(S(=O)(=O)c3ccc4c(c3)OCCO4)CC2)cc1	Mdm2 MdmX PPI 58, UPR XBP1 act 38 | UPR XBP1 confirm inactive | Mdm2 MdmX conf inactive
CCCCOc1ccccc1NC(=O)Cn1c(-c2nonc2N)nc2ccccc21	Mdm2 MdmX PPI 90, UPR XBP1 act 101 | UPR XBP1 confirm 82 | Mdm2 MdmX conf inactive
Cc1cccc(C)c1NC(=O)c1ccc([N+](=O)[O-])s1	none
CCOC(=O)C1=C(COC(=O)c2ccc(C)c(S(=O)(=O)N3CCOCC3)c2)NC(=O)NC1C (stereo not drawn)	none (no result: Beta apoptosis, SKKanGAS inh, CSC inhib)
COc1ccc(C(=O)NCc2ccc3c(c2)OCO3)cc1S(=O)(=O)N1CCCC1	none (no result: Beta apoptosis, SKKanGAS inh, CSC inhib)
Cn1cc(/C=C(\NC(=O)c2ccccc2Cl)C(=O)NCCCn2ccnc2)c2ccccc21	none
Cc1ccc(S(=O)(=O)N2CCOCC2)cc1C(=O)Nc1nc(-c2cccnc2)cs1	none
CN(C)S(=O)(=O)c1cccc(NC(=O)COC(=O)c2cc3ccccc3oc2=O)c1	none
CC1CCC(C(C)C)C(OC(=O)Cn2c(-c3ccc(Cl)cc3)[n+](C)c3ccccc32)C1 (stereo not drawn)	Mdm2 MdmX PPI 100, Beta apoptosis 100, UPR XBP1 act 87 | UPR XBP1 confirm 86 | Mdm2 MdmX conf 96 | FLuc counter 52
Cc1ccc2nc(N/C(=N/S(=O)(=O)c3ccc(F)cc3F)c3ccccc3)sc2c1	none
O=C(Nc1ccc(Oc2ccc(NC(=O)Nc3ccccc3Cl)cc2)cc1)Nc1ccccc1Cl	Mdm2 MdmX PPI 54.0, UPR XBP1 act 43.9 | UPR XBP1 confirm 53.8 | Mdm2 MdmX conf 40.5 | FLuc counter 47.0
CC(OC(=O)c1ccc2c(c1)NC(=O)CS2)C(=O)c1ccc(F)cc1 (stereo not drawn)	none (no result: SKKanGAS inh)
Cc1ccc(NC(=O)CSc2nc3ccccc3c3nc4ccccc4n23)cc1	Mdm2 MdmX PPI 80.9, UPR XBP1 act 92.5 | UPR XBP1 confirm 200.3 | Mdm2 MdmX conf 58.0 | FLuc counter 69.9
CC1CCC(C(C)C)C(OC(=O)COC(=O)c2ccc(N)cc2)C1 (stereo not drawn)	CSC inhib inconclusive
COC(=O)C1=NN(C(=O)c2ccc(Cl)cc2)C(O)(c2ccccc2)C1 (stereo not drawn)	none
OCCCn1c(C2CCCN2c2nc(-c3ccc(F)cc3)cs2)nc2cc(Cl)c(N3CCCCC3)cc21 (stereo not drawn)	Mdm2 MdmX PPI 63, UPR XBP1 act 100 | UPR XBP1 confirm 48 | Mdm2 MdmX conf inactive
COCCN(C(=O)C1CCN(C(=O)c2ccccc2C)CC1)c1c(N)n(CC(C)C)c(=O)[nH]c1=O	none (no result: SKKanGAS inh, CSC inhib)
O=C(NCCS(=O)(=O)N1CCN(c2ccccc2F)CC1)c1cccc(Br)c1	none
CCOc1ccc2nc(NC3=NC(c4ccc(OC)cc4)CC(=O)N3)nc(C)c2c1 (stereo not drawn)	Mdm2 MdmX PPI 98.5, UPR XBP1 act 132.7, CSC inhib 75.6 | UPR XBP1 confirm 167.2 | Mdm2 MdmX conf inactive | FLuc counter inactive
CCn1c(C)nc2cc(C(=O)N/N=C/c3ccc(O)c(O)c3O)ccc21	none (no result: Mdm2 MdmX PPI, Beta apoptosis, UPR XBP1 act, UPR CHOP act, CSC inhib)
COc1ccccc1CNC(=O)c1ccc2c(=O)n3c(nc2c1)CCCCC3	none (no result: CSC inhib)
Cc1cccc(OCCNc2cc(N3CCOCC3)ccc2[N+](=O)[O-])c1	none
CC1CCC(C(C)C)C(OC(=O)Cn2c(-c3ccc(Br)cc3)[n+](C)c3ccccc32)C1 (stereo not drawn)	Mdm2 MdmX PPI 100, Beta apoptosis 106, UPR XBP1 act 109 | UPR XBP1 confirm 108 | Mdm2 MdmX conf 95 | FLuc counter 57
CC(C)NC(=S)NC(=O)c1ccc(Cl)cc1Cl	none (no result: CSC inhib)
COc1ccc(Cl)cc1Nc1nc2ccc(C)cc2n2cnnc12	Mdm2 MdmX PPI 55, UPR XBP1 act 54 | UPR XBP1 confirm inactive | Mdm2 MdmX conf inactive
COC(=O)C1=C(C)N(Cc2ccccc2)C(=NCc2ccccc2)N[C@H]1c1cccc(C(F)(F)F)c1	Mdm2 MdmX PPI 98, Beta apoptosis 113, UPR XBP1 act 30, CSC inhib 122 (no result: SKKanGAS inh) | UPR XBP1 confirm inactive | Mdm2 MdmX conf inactive
COc1ccc(C(C(=O)NC2CCCC2)N(C(=O)c2snc(-c3ccc(F)cc3)c2N)c2cccc(F)c2)cc1 (stereo not drawn)	Mdm2 MdmX PPI 62, UPR XBP1 act 37 | UPR XBP1 confirm inactive | Mdm2 MdmX conf inactive
